Screening results from PubChem.
Hits are enriched below; roughly 2.6% of the tested compounds scored in any of these assays.
PolyA inhibitor = polyadenylation inhibitors in yeast reporter cells, primary screen, luminescence, S. cerevisiae | 300,000 tested, 0.02% active | AID 1875, 2009 | S. cerevisiae SKY197-pL101 polyadenylation reporter, beta-gal luminescence; efflux-impaired pdr1/pdr3 knockout yeast; score 100 = 6 SD above DMSO | activity score, % at 12 µM;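 active = lowest replicate activity score at least 50, where 100 means six control SD above control mean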;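 note: yeast exposed to compound for 9 h at 30 °C; higher score means more reporter readthrough which indicates perturbed polyadenylation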
T cruzi inh = inhibitors of intracellular T. cruzi growth, primary screen, luminescence, NIH3T3 host cells | T. cruzi beta-gal in NIH3T3, 90 h | inhibition, % (concentration not given with the values) | 300,000 tested, 1.4% active;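 active = mean inhibition across valid replicates above about 55%, limit read from the data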;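 note: signal also drops with host cell toxicity which is not excluded here; higher percent means less beta-gal luminescence so fewer parasites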
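Material: NIH/3T3 host cells with β-galactosidase reporter T. cruzi; Input: 5,000 host fibroblasts per well; Medium: DMEM, 2% fetal bovine serum; Compound: 50 nL DMSO compound solution per well; Schedule: 3 h host attachment, then at least 90 h co-culture; Detection: luminescent β-galactosidase signal after 60 min lysis.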
CHT block = inhibitors of human choline transporter CHT; CHT-expressing cells, membrane potential dye, choline response; stronger effect = lower value; High affinity choline transporter 1 (Homo sapiens), Q9GZV3; B-score at 10 µM; AID 488975, 2010; 310,000 tested, 0.86% active;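 active = B-score over 3 SD under the library average, and starting fluorescence ratio not unusually high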;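 note: choline stimulus applied at its EC90 after an EC20 pre-addition; B-score computed on integrated fluorescence ratio after choline addition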
Target sequence (Q9GZV3 whole entry, looked up): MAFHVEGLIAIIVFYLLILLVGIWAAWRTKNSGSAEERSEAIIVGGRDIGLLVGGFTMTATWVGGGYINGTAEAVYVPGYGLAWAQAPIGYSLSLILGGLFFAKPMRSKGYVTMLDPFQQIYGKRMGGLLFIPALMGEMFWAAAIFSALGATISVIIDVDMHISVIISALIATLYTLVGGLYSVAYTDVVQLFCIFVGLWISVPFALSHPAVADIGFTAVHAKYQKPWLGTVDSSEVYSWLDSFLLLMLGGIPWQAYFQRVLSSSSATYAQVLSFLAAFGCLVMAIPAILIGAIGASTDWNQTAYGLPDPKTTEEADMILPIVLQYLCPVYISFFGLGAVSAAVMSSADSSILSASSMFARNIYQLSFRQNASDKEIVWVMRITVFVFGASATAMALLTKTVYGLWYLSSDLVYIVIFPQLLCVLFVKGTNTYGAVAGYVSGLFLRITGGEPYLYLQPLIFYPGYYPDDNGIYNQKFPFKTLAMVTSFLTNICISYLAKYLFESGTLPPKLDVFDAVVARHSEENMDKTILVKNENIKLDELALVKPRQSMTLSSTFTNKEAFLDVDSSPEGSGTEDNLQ
CHT PAM = CHT positive allosteric modulators, primary screen, cell-based, membrane potential dye, choline EC20; CHT-expressing cells; stronger effect = higher value; LV-AA mutant CHT in HEK293 cells; B-score at 10 µM; 310,000 tested, 0.49% active;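 active = initial fluorescence not abnormally high and integrated response B-score, plate-corrected, over 3 SD above library mean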
CHT activ conf = CHT activators, confirmation, cell-based, membrane potential dye, duplicate | shares compounds with CHT PAM | CHT-expressing cells, membrane potential dye fluorescence (FDSS); % of choline EC20–EC90 response window; HEK293 expressing CHT LV-AA mutant; choline added at its EC20 | activation, % at 10 µM | 2,500 tested, 91% active | AID 504833, 2011;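 active = primary screen active, with duplicate mean activation above negative control mean plus 3 SD, cut at about 11% in these data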
HEK293 MP dye = membrane potential response in parental HEK293 cells, counter-screen for CHT activator project, cell-based, membrane potential dye; shares compounds with CHT PAM; membrane potential dye fluorescence (FDSS); measured after EC20 choline addition; ratio readout change at 10 µM, hits read low; AID 623908, 2012; 2,500 tested, 62% active;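 active = duplicate-averaged ratio beyond 3 SD from buffer wells, up or down, though filed actives are nearly all decreases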
A number is an active result; . = inactive; ? = inconclusive; / = no result given.

SMILES	PolyA inhibitor	T cruzi inh	CHT block	CHT PAM	CHT activ conf	HEK293 MP dye
CCN1CCN(c2nc3c(C)cccn3c(=O)c2/C=C(\C#N)C(=O)NCCCOC)CC1	.	.	.	7.5	50	-60
CCC1CCCCN1C(=O)c1c[nH]c2ccc(S(=O)(=O)N(C)c3ccc(Cl)cc3)cc2c1=O (stereo not given)	?	.	.	.	30	.
O=C(Nc1ccccc1F)c1ccc(C(=O)c2ccccc2)cc1	.	.	.	.	/	/
Clc1cncc(Cl)c1N/N=C/c1ccncc1	.	.	.	.	51	-53
CCN1CCN(c2nc3c(C)cccn3c(=O)c2/C=C(\C#N)C(=O)NC)CC1	.	.	.	9.1	47	-45
Cc1cc(OC(C)C(=O)NCCCN2CCOCC2)c2c(C)cc(=O)oc2c1 (stereo not given)	.	.	.	.	50.4	-41.2
COc1ccc(S(=O)(=O)N(C)C)cc1NC(=O)CCNC(=O)c1ccco1	.	.	.	.	/	/
CCOc1ccc(-n2c(SCC(N)=O)nc3sc4c(c3c2=O)CCN(C)C4)cc1	.	/	.	.	38	-33
O=C(Nc1scc(-c2ccccc2)c1C(=O)O)c1ccccc1F	.	.	.	.	/	/
CCC(C)(C)n1nnnc1CN(Cc1cccs1)Cc1cc2cc(OC)ccc2[nH]c1=O	.	.	.	.	/	/
O=C(NCc1ccco1)C1(S(=O)(=O)c2ccccc2)CC=CC1	.	.	.	.	/	/
CCOC(=O)c1cnc2ccc(OCC)cc2c1N(C)Cc1ccccc1	.	.	.	9.6	41	.
COc1ccc2nc(N/C(N)=N/C(=S)Nc3c(C)cccc3C)nc(C)c2c1	.	.	.	7.1	50	-41
CCOc1ccc(Nc2ccnc3cc(Cl)ccc23)cc1	.	.	.	.	/	/
CCn1cc(C(=O)OCC(=O)Nc2c(C)n(C)n(-c3ccccc3)c2=O)c(=O)c2ccc(C)nc21	.	.	.	11	78	-72
CCCCN(CC)CCCNC(=S)Nc1ccc2nc(N3CCN(C)CC3)cc(C)c2c1	.	.	.	.	/	/
CC(=O)c1ccc(NC(=O)CSc2ccc3nnc(-c4ccccn4)n3n2)cc1	.	.	.	.	48.7	-46.4
COc1ccc(CN2CC(C(=O)NCCCN3CCCC(C)C3)CC2=O)cc1 (stereo not given)	.	.	.	.	/	/
c1ccc(CN2C3=NCCN3c3ccccc32)cc1	.	.	.	.	/	/
c1ccc(C[n+]2ccc3ccccc3c2)cc1	.	/	.	6.3	43	-48
Nc1sc(-c2ccccc2)n[n+]1Cc1cccc2cccnc12	.	60	.	7.8	12	.
c1cn(-c2ccc(-c3ccnc4ncnn34)cc2)cn1	.	.	.	8.5	41	-40
CC(=O)NC(CC(=O)OC(C)C(=O)Nc1ncc(Cl)cc1Cl)c1ccccc1 (stereo not given)	.	.	.	.	/	/
COc1c(N2CCN(C(=S)Nc3ccc(F)cc3)C(C)C2)c(F)cc2c(=O)c(C(=O)O)cn(C3CC3)c12 (stereo not given)	.	.	.	.	/	/
Cn1c(=O)c2c(nc(CN3CCN(c4cccc(Cl)c4)CC3)n2CCc2ccccc2)n(C)c1=O	.	.	.	9.3	24	.
SMILES	PolyA inhibitor	T cruzi inh	CHT block	CHT PAM	CHT activ conf	HEK293 MP dye
Cc1sc2nc(CN3CCCC3)nc(N3CCN(C(=O)c4ccco4)CC3)c2c1C	.	.	.	7.3	46	-39
O=C(c1cccc(C(F)(F)F)c1)C1CCCN(Cc2cccn2-c2ccccn2)C1 (stereo not given)	.	.	.	12	.	.
CN(C(=O)c1cc2ccccc2cc1O)C1CCCCC1	.	.	.	.	/	/
O=C1NC(NS(=O)(=O)c2ccccc2)(C(F)(F)F)C(=O)N1c1cccc(Cl)c1 (stereo not given)	.	.	.	.	/	/
CCOC(=O)C1=C(c2ccccc2)NC(SCC(=O)Nc2cccc(C)c2)=C(C#N)C1c1ccco1 (stereo not given)	.	.	.	.	/	/
CN1CCN(C(=O)CSc2nc(-c3ccncc3)ccc2C#N)CC1	.	/	.	8.1	44	-37
O=S(=O)(c1ccc(Br)c2ccccc12)N1CCCC1	.	.	.	.	/	/
CC1CC(C)CN(CCC(=O)Nc2ccc(Br)cc2)C1 (stereo not given)	.	.	.	.	/	/
CCCC(=O)N1CCCC(C(=O)c2cccc(OC(C)C)c2)C1 (stereo not given)	.	.	.	.	/	/
CCC1CCCCN1C(=O)c1cc(COc2ccc(-n3cncn3)cc2)on1 (stereo not given)	.	.	.	.	/	/
CC/C(=C/c1sc2ccccc2[n+]1CC)SC	.	.	.	6.5	51	.
Cc1cc(OC(C)C(=O)NCCN2CCOCC2)c2c(C)c(C)c(=O)oc2c1 (stereo not given)	.	.	.	.	58.1	-55.6
COc1cccc(NC(=O)CN(C)C(=O)CSc2ncnc3sc(C)c(C)c23)c1	.	.	.	.	/	/
CC(C)(C)OC(=O)NN1CC(=O)N2[C@@H](Cc3c([nH]c4ccccc34)C2(C)C)C1=O	.	.	.	.	/	/
CCc1nn(C(C)C(=O)NCc2cccc(Cl)c2)c(=O)c2cc3occc3n12 (stereo not given)	.	.	.	.	/	/
CCCCN(C)C(=O)CCC(=O)Nc1ccc2nc(N3CCOCC3)cc(C)c2c1	.	.	.	7.7	48	-34
CCOC(=O)c1c(CSCc2ccccc2)oc2ccc(O)c(CN(C)C)c12	.	.	.	11	25	.
CCCC(=O)NC(c1ccccc1Cl)c1c(O)ccc2ccccc12 (stereo not given)	.	.	.	.	/	/
Cn1c(=O)c2c(nc(N3CCN(C(=O)c4ccco4)CC3)n2CCSc2ncccn2)n(C)c1=O	.	.	.	7.12	56.7	-58
COc1cc(NC(=O)CSc2nnc(-c3ccncc3)o2)cc(OC)c1OC	.	.	.	.	/	/
CN1CCN(c2nc3c(c(=O)n(C)c(=O)n3C)n2CCSc2nc3ccccc3s2)CC1	/	/	.	7.35	65.5	-46.2
COc1ccc(OC)c(N(CC(=O)NCCSCc2ccc(C)cc2)S(C)(=O)=O)c1	.	.	.	.	/	/
Fc1ccc(C(CCNCc2ccccn2)c2ccc(Cl)cc2)cc1 (stereo not given)	.	.	.	.	16	.
C(=N\NC1=NCCN1)/c1ccncc1	.	.	.	6.4	54	-54
CC(=O)N1CCN(c2ccccc2NC(=O)COc2cc(C)ccc2C(C)C)CC1	.	/	.	10	44	.
COc1cc(/C=C2/SC(=Nc3ccc(O)cc3)NC2=O)ccc1O	.	.	.	.	/	/
Cc1ccc(C(CCNC(C)c2cccs2)c2ccco2)cc1 (stereo not given)	.	.	.	.	12	.
O=C1[C@H]2[C@@H](c3ccc(F)cc3)N3C(=O)N(c4cccc(Br)c4)C(=O)[C@@]3(Cc3ccc(Cl)cc3)[C@H]2C(=O)N1C1CCCCC1	.	.	.	.	/	/
Cc1ccccc1OCC(=O)NS(=O)(=O)c1ccc(Cl)cc1	.	.	.	.	/	/
